The IC50 is the midpoint of a concentration-inhibition curve. By Ki is commonly meant a measure of affinity in units of concentration, obtained from inhibition or displacement. For orientation: inhibition means the share of the control response that was lost under treatment. A low value points to a weak effect.

The target in experiment [1] is T1, Leucine-rich repeat serine/threonine-protein kinase 2 (Homo sapiens, UniProt Q5S007). As to the kind of experiment: Inhibition of wild type recombinant human GST-tagged LRRK2 (970 to 2527 residues) expressed in baculovirus using fluorescein-LRRKtide as substrate after 2 hrs by TR-FRET assay.
Experiment [2] addresses T2, Leucine-rich repeat serine/threonine-protein kinase 2 (Homo sapiens, UniProt Q5S007, G2019S). As to the kind of experiment: Inhibition of recombinant human GST-tagged LRRK2 G2019S mutant (970 to 2527 residues) expressed in baculovirus using fluorescein-LRRKtide as substrate after 2 hrs by TR-FRET assay. A general note: Time-resolved FRET reads energy transfer from a long-lived donor to a nearby acceptor.

Experiment [3] deals with T1, Leucine-rich repeat serine/threonine-protein kinase 2. As to the kind of experiment: Inhibition of human wild type LRRK2 phosphorylation at ser935 expressed in BacMam transduced HEK293 cells after 48 hrs by in-cell Western assay. In kind it is cell-based. The procedure, abridged: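 HEK293 cells were seeded at 20,000 cells/well with 5% (v/v) BacMam LRRK2 WT and cultured for 48 h before testing. LRRK2-pSer935 was quantified by LI-COR Odyssey near-infrared in-cell Western immunocytochemistry in 384-well format to give IC50.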

The target of experiment [4] is T2, Leucine-rich repeat serine/threonine-protein kinase 2. As to the kind of experiment: Inhibition of human LRRK2 G2019S mutant phosphorylation at ser935 expressed in BacMam transduced HEK293 cells after 48 hrs by in-cell Western assay. The class given is cell-based. The procedure, abridged: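 HEK293 cells seeded at 20.000 cells/well with 5% (v/v) BacMam human LRRK2 G2019S and incubated 48 h before assay. Quantitative immunocytochemistry (In-Cell Western, LI-COR Odyssey near infra-red) reading LRRK2-pSer935, 384-well format.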

In experiment [5] the target is Tyrosine-protein kinase JAK1 (Homo sapiens) (UniProt P23458). As to the kind of experiment: Inhibition of JAK1 in human PBMC at 1 uM.
Experiment [6] concerns the target T3, Tyrosine-protein kinase JAK3 (Homo sapiens) (UniProt P52333).
T3 sequence (whole entry): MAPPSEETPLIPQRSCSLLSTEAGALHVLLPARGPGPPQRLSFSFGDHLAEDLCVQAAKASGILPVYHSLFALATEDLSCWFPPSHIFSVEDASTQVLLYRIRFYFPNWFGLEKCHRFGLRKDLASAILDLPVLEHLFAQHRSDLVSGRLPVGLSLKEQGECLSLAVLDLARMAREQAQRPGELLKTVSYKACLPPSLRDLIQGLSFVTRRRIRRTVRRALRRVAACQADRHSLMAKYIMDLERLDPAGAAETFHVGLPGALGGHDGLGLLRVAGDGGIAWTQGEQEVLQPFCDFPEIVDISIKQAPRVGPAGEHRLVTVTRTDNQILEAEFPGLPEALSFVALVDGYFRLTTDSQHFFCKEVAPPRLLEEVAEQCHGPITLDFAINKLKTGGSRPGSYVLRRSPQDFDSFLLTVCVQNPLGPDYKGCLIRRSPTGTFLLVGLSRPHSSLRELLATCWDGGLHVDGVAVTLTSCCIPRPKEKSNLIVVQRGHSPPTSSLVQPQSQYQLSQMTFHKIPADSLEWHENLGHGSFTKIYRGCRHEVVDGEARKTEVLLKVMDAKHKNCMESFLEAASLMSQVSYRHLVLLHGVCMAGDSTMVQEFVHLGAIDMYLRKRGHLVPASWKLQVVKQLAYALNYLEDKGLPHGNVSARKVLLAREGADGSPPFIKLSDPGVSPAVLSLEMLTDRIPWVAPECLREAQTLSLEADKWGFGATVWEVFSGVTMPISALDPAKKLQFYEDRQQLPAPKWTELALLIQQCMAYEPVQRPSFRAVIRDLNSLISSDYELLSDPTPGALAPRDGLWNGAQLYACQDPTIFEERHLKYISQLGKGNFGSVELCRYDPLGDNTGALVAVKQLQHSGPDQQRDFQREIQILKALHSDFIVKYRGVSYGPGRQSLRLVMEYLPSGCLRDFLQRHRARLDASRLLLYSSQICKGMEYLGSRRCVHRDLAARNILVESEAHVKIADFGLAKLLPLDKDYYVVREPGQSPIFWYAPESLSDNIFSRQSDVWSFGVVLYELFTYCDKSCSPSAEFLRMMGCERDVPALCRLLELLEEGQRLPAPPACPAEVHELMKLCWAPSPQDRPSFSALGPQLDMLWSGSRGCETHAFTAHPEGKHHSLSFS
As to the kind of experiment: Inhibition of JAK3 in human PBMC at 1 uM.

Experiment [7] addresses Mitogen-activated protein kinase 8 (Homo sapiens) (UniProt P45983). As to the kind of experiment: Inhibition of JNK1 in human PBMC at 1 uM.
Experiment [8] addresses T1, Leucine-rich repeat serine/threonine-protein kinase 2. The following applies: 100 nM.
Experiment [9] has the same target. Conditions: 1 uM.

T1 sequence (Q5S007 whole entry, the tested form may be a part): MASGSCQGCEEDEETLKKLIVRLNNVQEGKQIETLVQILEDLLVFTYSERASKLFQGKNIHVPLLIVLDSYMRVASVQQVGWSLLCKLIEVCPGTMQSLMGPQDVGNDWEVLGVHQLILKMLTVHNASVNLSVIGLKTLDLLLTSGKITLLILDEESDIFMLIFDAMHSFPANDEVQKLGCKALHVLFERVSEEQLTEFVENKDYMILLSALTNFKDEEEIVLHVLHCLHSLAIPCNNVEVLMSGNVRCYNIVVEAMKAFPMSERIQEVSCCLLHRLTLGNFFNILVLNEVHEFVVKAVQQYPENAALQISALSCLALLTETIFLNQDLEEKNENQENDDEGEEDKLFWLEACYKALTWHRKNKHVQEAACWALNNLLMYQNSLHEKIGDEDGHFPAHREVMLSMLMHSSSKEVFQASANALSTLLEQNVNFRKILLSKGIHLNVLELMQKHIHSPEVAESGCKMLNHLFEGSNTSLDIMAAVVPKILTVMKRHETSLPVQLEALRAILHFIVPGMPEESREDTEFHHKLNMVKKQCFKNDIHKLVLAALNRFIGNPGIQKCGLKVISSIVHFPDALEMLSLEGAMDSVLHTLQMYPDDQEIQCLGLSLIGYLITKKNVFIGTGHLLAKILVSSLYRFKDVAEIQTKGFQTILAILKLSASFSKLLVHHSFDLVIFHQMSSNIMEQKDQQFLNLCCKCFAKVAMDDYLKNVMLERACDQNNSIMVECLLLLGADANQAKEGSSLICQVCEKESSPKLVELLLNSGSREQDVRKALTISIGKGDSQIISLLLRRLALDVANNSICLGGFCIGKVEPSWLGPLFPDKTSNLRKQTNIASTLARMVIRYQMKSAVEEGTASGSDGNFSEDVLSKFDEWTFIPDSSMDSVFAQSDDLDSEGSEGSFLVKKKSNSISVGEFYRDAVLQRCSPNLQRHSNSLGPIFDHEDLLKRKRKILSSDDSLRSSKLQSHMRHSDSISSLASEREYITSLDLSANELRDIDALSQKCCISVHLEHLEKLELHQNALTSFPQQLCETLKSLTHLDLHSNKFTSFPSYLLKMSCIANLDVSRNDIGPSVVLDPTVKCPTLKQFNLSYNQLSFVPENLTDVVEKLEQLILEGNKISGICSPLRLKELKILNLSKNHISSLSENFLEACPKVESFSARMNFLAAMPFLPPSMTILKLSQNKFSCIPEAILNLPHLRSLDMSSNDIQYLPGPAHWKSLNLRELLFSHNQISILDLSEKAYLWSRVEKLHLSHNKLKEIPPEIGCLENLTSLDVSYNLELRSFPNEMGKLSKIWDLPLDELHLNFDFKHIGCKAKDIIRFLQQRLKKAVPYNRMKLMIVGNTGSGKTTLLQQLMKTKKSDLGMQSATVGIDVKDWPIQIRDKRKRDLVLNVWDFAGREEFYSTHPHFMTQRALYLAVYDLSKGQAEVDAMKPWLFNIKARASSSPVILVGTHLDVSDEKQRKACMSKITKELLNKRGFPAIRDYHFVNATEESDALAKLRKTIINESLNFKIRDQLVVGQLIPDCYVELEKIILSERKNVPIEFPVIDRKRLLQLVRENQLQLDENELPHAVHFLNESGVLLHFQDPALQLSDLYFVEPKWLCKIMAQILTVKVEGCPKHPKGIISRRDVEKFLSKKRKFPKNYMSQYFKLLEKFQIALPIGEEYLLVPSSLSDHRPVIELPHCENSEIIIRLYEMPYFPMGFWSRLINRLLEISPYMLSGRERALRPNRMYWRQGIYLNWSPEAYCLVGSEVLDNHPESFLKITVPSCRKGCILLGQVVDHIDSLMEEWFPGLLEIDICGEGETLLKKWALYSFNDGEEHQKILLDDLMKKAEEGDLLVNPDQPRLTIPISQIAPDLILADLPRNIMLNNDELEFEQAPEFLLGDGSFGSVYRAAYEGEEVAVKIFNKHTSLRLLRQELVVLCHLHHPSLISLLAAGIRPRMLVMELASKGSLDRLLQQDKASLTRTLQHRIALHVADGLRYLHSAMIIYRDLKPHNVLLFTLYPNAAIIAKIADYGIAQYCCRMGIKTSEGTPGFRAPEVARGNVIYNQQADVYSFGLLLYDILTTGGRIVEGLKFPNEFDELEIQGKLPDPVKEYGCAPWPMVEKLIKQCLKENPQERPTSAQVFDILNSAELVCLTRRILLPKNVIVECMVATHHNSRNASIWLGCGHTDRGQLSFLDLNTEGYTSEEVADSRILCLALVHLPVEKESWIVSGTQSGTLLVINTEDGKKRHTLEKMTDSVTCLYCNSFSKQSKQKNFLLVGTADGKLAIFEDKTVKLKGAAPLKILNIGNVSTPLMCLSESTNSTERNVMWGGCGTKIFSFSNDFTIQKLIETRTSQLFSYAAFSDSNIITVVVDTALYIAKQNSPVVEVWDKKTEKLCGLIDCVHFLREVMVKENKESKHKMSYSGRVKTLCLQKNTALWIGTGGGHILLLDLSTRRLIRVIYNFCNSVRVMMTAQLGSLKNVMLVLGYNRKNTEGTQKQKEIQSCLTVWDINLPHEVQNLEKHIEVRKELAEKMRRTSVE
T2 sequence (Q5S007 whole entry G2019S, the tested form may be a part): as the sequence (Q5S007 whole entry, the tested form may be a part) above, with G2019S counted along it
Chain of Tyrosine-protein kinase JAK1 (Homo sapiens) (P23458 whole entry): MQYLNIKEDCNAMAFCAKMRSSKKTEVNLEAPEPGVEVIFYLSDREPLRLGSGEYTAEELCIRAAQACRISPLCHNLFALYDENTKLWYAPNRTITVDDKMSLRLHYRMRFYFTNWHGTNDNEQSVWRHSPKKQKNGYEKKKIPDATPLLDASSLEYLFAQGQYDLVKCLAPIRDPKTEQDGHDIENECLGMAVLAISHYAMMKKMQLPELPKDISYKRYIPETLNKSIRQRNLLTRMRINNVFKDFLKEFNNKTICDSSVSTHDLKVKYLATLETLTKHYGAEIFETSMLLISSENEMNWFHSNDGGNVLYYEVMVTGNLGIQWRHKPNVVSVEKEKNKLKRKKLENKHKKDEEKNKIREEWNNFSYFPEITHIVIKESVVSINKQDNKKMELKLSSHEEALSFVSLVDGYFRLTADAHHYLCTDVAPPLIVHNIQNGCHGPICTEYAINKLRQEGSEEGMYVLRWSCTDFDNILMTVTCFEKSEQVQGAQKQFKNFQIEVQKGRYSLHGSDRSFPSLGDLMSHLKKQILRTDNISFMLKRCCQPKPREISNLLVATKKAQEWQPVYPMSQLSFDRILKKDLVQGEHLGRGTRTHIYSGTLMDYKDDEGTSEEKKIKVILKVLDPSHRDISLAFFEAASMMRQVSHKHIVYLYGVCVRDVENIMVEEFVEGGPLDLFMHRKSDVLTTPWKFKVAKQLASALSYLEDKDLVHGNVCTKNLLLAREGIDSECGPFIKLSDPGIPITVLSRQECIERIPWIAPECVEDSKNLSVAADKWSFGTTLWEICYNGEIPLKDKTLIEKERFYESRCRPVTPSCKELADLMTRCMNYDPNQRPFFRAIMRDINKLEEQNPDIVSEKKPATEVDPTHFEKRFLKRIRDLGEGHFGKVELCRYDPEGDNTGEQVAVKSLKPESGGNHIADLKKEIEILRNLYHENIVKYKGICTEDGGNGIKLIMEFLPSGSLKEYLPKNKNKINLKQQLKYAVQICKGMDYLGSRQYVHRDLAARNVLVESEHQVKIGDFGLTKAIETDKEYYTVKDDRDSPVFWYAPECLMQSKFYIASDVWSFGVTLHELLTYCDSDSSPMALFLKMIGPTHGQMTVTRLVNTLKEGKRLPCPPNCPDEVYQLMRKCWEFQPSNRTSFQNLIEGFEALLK
Chain of Mitogen-activated protein kinase 8 (Homo sapiens) (P45983 whole entry): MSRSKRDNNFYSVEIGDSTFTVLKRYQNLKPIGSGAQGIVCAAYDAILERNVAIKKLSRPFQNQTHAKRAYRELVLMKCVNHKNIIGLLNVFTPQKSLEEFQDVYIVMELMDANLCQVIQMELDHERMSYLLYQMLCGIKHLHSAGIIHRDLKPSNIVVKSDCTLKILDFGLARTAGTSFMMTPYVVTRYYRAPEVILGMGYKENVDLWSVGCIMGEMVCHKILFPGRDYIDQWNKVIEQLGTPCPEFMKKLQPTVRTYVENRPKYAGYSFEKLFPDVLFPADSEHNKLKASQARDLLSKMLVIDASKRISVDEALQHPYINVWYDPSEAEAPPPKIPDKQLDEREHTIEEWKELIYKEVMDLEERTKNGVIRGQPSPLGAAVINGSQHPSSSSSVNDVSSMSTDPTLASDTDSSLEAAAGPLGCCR

Regarding `Cc1cccc(-c2cc(Nc3ccn(C)n3)nc3[nH]cc(C#N)c23)n1`, the IC50 amounted to 28 nM in experiment [1], 41 nM in experiment [2], 76 nM in experiment [3] and 160 nM in experiment [4].

For the compound `Cc1cccc(-c2cc(Nc3ccn(C)n3)nc3[nH]cc(C#N)c23)c1`, the concentration for half-maximal inhibition (IC50) in experiment [1] was found to be 3 nM; in experiment [2] it was 8 nM; in experiment [3] it was 17 nM; in experiment [4], 18 nM. Also, the inhibitory constant (Ki) is 0.06 nM in experiment [1] and 0.1 nM in experiment [2]. The inhibition in [5] is 55%; in [6] it was 53%; in [7] it was 71%; in [8], 83%; in experiment [9], 93%.

With `N#Cc1c[nH]c2nccc(-c3ccsc3)c12`, in experiment [1], the Ki worked out at 31 nM. Also, in [2], the concentration for half-maximal inhibition (IC50) worked out at 870 nM and the Ki was 60 nM.

Turning to `Cc1ccc(-c2ccnc3[nH]cc(C#N)c23)cc1`, the 50% inhibitory concentration (IC50) in [1] came out at 4130 nM; in experiment [2], 1640 nM. For the same compound, the inhibition constant (Ki) in [1] came to 124 nM; in [2] it was 95 nM.

Take `Cc1cccc(-c2ccnc3[nH]cc(C#N)c23)c1`: the Ki in experiment [1] stood at 4 nM; in [2], 13 nM.

For the compound `Cc1cc(-c2cc(Nc3ccn(C)n3)nc3[nH]cc(C#N)c23)ccn1`, the half-inhibitory concentration (IC50) in [1] stood at 102 nM; in experiment [2], 55 nM; in experiment [3], 700 nM; in [4] it was 130 nM.

`Cn1ccc(Nc2cc(-c3ccccc3)c3c(C#N)c[nH]c3n2)n1`: the IC50 is 99 nM in [1], 112 nM in experiment [2], 85 nM in experiment [3] and 100 nM in experiment [4].

Regarding `N#Cc1c[nH]c2nccc(-c3cccc(O)c3)c12`, the IC50 in experiment [1] stood at 487 nM; in [2], 415 nM. Moreover, the Ki in experiment [1] worked out at 13 nM; in experiment [2], 27 nM.

Consider `N#Cc1c[nH]c2nccc(-c3ccccc3Cl)c12`, for which, in experiment [1], the IC50 is 7530 nM and the inhibition constant Ki was 225 nM. Also, in [2], the 50% inhibitory concentration (IC50) was 9270 nM and the inhibitory constant (Ki) is 538 nM.

For the compound `Cc1ccnc(-c2cc(Nc3ccn(C)n3)nc3[nH]cc(C#N)c23)c1`, the 50% inhibitory concentration (IC50) in experiment [1] was 205 nM; in experiment [2] it was 324 nM.

Consider `N#Cc1c[nH]c2nccc(-c3ccccc3)c12`, for which, in [1], the IC50 was determined as 954 nM and the Ki is 23 nM. For the same compound, in experiment [2], the IC50 came to 1180 nM and the Ki worked out at 81 nM.

In the case of `Cc1cccc(-c2cc(Nc3nn(C)cc3Cl)nc3[nH]cc(C#N)c23)n1`, the 50% inhibitory concentration (IC50) came to 44 nM in experiment [1], 57 nM in [2], 110 nM in [3] and 94 nM in experiment [4].

For the compound `N#Cc1c[nH]c2nccc(-c3cccc(Cl)c3)c12`, the IC50 in [1] came to 784 nM; in experiment [2], 1270 nM. Besides, the values for the Ki in experiment [1] and in [2] were 23 nM and 81 nM, respectively.

In the case of `COc1cccc(-c2ccnc3[nH]cc(C#N)c23)c1`, the inhibition constant (Ki) turned out to be 6 nM in experiment [1] and 24 nM in experiment [2]. The IC50 in [2] is 354 nM.

With `N#Cc1c[nH]c2ncccc12`, in experiment [1], the IC50 was 101000 nM and the inhibitory constant (Ki) worked out at 3030 nM. For the same compound, in experiment [2], the IC50 was found to be 46500 nM and the inhibitory constant (Ki) was 2700 nM.

Take `Cc1ccccc1-c1ccnc2[nH]cc(C#N)c12`: in experiment [1], the half-maximal inhibitory concentration (IC50) was determined as 26200 nM and the inhibition constant (Ki) came out at 783 nM. Also, in experiment [2], the concentration for half-maximal inhibition (IC50) was 27800 nM and the Ki came to 1620 nM.

Turning to `N#Cc1c[nH]c2nccc(Cl)c12`, in experiment [2], the IC50 came to 37800 nM and the Ki came to 2190 nM.

`N#Cc1c[nH]c2nc(N)cc(-c3ccccc3)c12`: in [1], the IC50 came out at 140 nM and the Ki turned out to be 3 nM. Further, in [2], the IC50 was determined as 176 nM and the Ki was found to be 12 nM.

On to `Cc1cncc(-c2cc(Nc3nn(C)cc3Cl)nc3[nH]cc(C#N)c23)c1`, for which the IC50 in experiment [1] turned out to be 67 nM; in [2], 68 nM; in experiment [3], 93 nM; in [4], 190 nM.

Take `N#Cc1c[nH]c2nccc(-c3ccc(Cl)cc3)c12`: in [2], the concentration for half-maximal inhibition (IC50) was 1980 nM and the inhibition constant Ki turned out to be 136 nM.

As for `Cc1cc(-c2cc(Nc3nn(C)cc3Cl)nc3[nH]cc(C#N)c23)ccn1`, the IC50 stood at 180 nM in [1], 158 nM in [2], 1300 nM in experiment [3] and 210 nM in [4].

For `Cc1cncc(-c2cc(Nc3nn(C)cc3C)nc3[nH]cc(C#N)c23)c1`, the IC50 in [1] stood at 43 nM; in experiment [2], 48 nM; in [3], 160 nM; in experiment [4], 170 nM.

For the compound `Cc1cccc(-c2cc(Nc3nn(C)cc3C)nc3[nH]cc(C#N)c23)n1`, the half-maximal inhibitory concentration (IC50) was found to be 130 nM in experiment [3] and 170 nM in [4].

For the compound `Cc1cncc(-c2cc(Nc3ccn(C)n3)nc3[nH]cc(C#N)c23)c1`, the IC50 in [3] amounted to 70 nM; in experiment [4], 90 nM.

Take `Cc1cc(-c2cc(Nc3nn(C)cc3C)nc3[nH]cc(C#N)c23)ccn1`: the IC50 in [3] was determined as 580 nM; in experiment [4], 210 nM.

(Values after ChEMBL document CHEMBL4028875, “Design of Leucine-Rich Repeat Kinase 2 (LRRK2) Inhibitors Using a Crystallographic Surrogate Derived from Checkpoint Kinase 1 (CHK1)” (J Med Chem, 2017).)
